Data published in article PMC2805915 (Nature medicine, 2009).

Experiments:
[1] = system: Bcl6-dependent DLBCL cell lines; assay: Growth inhibition determination; format: cell-based, human; conditions: read-out: GI50 (concentration that inhibited the growth of the cell lines by 50% compared to control); 48 h; group of seven Bcl6-dependent DLBCL cell lines
How it was run: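 Cells seeded so untreated controls stayed in exponential growth through the 48 h exposure, then treated with 0.1–10 μM test compound or water vehicle in 10% serum medium. Viability read by resazurin reduction fluorescence (560Ex/590Em), with viable cells calculated from a standard curve and 6 replicates per condition, and verified by sulforhodamine B or ATP luminescence. Values normalized to controls. Experiments in triplicate. GI50 taken from dose-effect curves and reported as mean with 95% CI.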

[2] = system: Bcl6-independent DLBCL cell lines; assay: Growth inhibition determination; format: cell-based, human; conditions: read-out: GI50 (concentration that inhibited the growth of the cell lines by 50% compared to control); 48 h; group of four Bcl6-independent DLBCL cell lines
Bcl6 [3] = assay: Bcl6 immunoblot in DLBCL cells; format: cell-based, human
How it was run: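 Farage, OCI-Ly7 and SU-DHL4 cells exposed 24 h to 0.1, 0.25, 0.5 or 1 μM test compound; OCI-Ly7 also given 0.5 μM for 4, 6, 12, 18, 24 and 48 h. Compound added from concentrated stock to 10% serum medium. Lysates immunoblotted for Bcl6 with N-terminal (N3) and C-terminal (C19) antibodies, actin as loading control.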

Bcl6 [4] = assay: Protein decay determination; format: cell-based, human; conditions: OCI-Ly7; 0.5 µM PU-H71 after Cycloheximide 5 μM
How it was run: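 OCI-Ly7 cells, control or test-compound treated, incubated with 5 μM cycloheximide over a time course. Bcl6 and actin immunoblotted at each point; Bcl6/actin ratio quantified by densitometry with untreated cells set at 100% and plotted against time.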

BCL6 mRNA = assay: mRNA decay determination; format: cell-based, human; conditions: OCI-Ly7; versus vehicle-treated cells
How it was run: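 OCI-Ly7 cells pretreated 2 h with 0.5 μM test compound or control, then actinomycin D added for a time course. BCL6 mRNA quantified by QPCR against a standard curve, normalized to untreated cells; three independent experiments averaged to derive half-life.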

[5] = system: primary human DLBCL cells; assay: Primary cells treatment, viability; format: cell-based; conditions: 2.5 μM; 48 h; versus vehicle-treated controls
How it was run: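 Lymph node biopsies disrupted physically and separated by density gradient; cells kept in 80% RPMI/20% human serum with antibiotics, L-glutamine and HEPES. Exposed in triplicate to 2.5 μM test compound or water for 48 h. Viability read by ATP luminescence and dye exclusion, expressed as percent of vehicle control.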

Pharmacokinetic = format: in vivo; conditions: Farage xenograft mice, 75 mg per kg i.p.
How it was run: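 Mice bearing 1 cm3 Farage xenografts received a single 75 mg/kg i.p. dose of test compound; killed at 6, 12 and 24 h alongside controls. Serum, tumor and normal tissues assayed for compound concentration by HPLC-MS.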

OCI-Ly7 xenografts = assay: Mice xenotransplant study, OCI-Ly7; format: in vivo, SCID mice; conditions: 75 mg per kg per day; 20 days
SU-DHL6 xenograft = assay: Mice xenotransplant study, SU-DHL6; format: in vivo, SCID mice; conditions: 75 mg per kg per day; 20 days
How it was run: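 Additional cohort of SCID mice with s.c. OCI-Ly7 or SU-DHL6 xenografts held until mean tumor volume reached 500 mm3, then given test compound i.p. for 20 days; tumor volume followed by caliper every other day.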

Toledo xenografts = assay: Mice xenotransplant study, Toledo; format: in vivo, SCID mice; conditions: Bcl6-independent; similar dose (75 mg per kg per day)
[6] = system: Farage, OCI-Ly7 and SU-DHL4 DLBCL xenografts; assay: Mice xenotransplant study, pooled; format: in vivo, SCID mice; conditions: 75 mg per kg per day
How it was run: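 Male SCID mice, 6–8 weeks old, injected s.c. in the left flank with 10^7 low-passage DLBCL cells. At palpable size (about 75–100 mm3, 24–33 days), pairs were randomized to vehicle or 75 mg/kg/day test compound i.p. (reconstituted in sterile water) for 10 days, n = 5 per arm per line. Caliper volume was measured every other day as (smallest diameter² × largest)/2. Mice were euthanized when ≥2 of 10 tumors reached 20 mm. Tumors were weighed and TUNEL-scored as apoptotic/total cells. Survival ran from treatment start to death or tenfold volume rise, by Kaplan-Meier with Cox's F test.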

[7] = Toxicity in xenografted mice; format: in vivo, SCID mice; conditions: 75 mg per kg per day, 10 days
How it was run: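 Xenografted SCID mice dosed i.p. at 75 mg/kg/day were weighed every other day. At euthanasia, blood was collected and tumors and other tissues were harvested, weighed and examined microscopically by pathologists.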

Mice toxicity studies = format: in vivo, Balb/c mice; conditions: 50 or 75 mg per kg per day; 10 days

CC(C)NCCCn1c(Sc2cc3c(cc2I)OCO3)nc2c(N)ncnc21 [PU-H71]
GI50 [1]: 1.39 µM
GI50 [2]: 71 µM
Bcl6 protein abundance (Bcl6 [3]; 24 h, 0.1-1 μM, Farage, OCI-Ly7 and SU-DHL4): dose-dependent reduction
Bcl6 protein (immunoblot, antibodies N3 and C19) (Bcl6 [3]; OCI-Ly7, 0.5 μM, after 18 h): barely detectable
time for relative Bcl6 protein abundance to decrease from 100% to 50% (Bcl6 [4]): 5 h
increase in Bcl6 mRNA decay rate (BCL6 mRNA): 32%
cases among 21 DLBCLs with greater than 25% loss of viability [5]: 19
PU-H71 concentration in tumor (Pharmacokinetic; 6 h): 42.1 µg/g
PU-H71 concentration in tumor (Pharmacokinetic; 12 h): 27.6 µg/g
PU-H71 concentration in tumor (Pharmacokinetic; 24 h): 12 µg/g
PU-H71 in serum (Pharmacokinetic; after the 6 h timepoint): undetectable
tumor volume in steady phase (OCI-Ly7 xenografts): ~500 mm^3
tumor volume (SU-DHL6 xenograft): ≤ 100 mm^3
effect on xenograft growth (Toledo xenografts): no effect
DLBCL size and weight compared to control ([6]; 10 days): potently reduced
survival (tumor growth to critical mass as surrogate) v controls ([6]; n = 15, Cox's F test P < 0.0001): significantly prolonged
toxicity from behavioral, macroscopic or microscopic standpoints [7]: no evidence of toxicity
hematologic, renal or hepatic toxicity (blood counts, chemistry, liver function, thyroid hormone) (Mice toxicity studies): no evidence of hematologic, renal or hepatic toxicity
macroscopic or microscopic toxicity (Mice toxicity studies): no evidence of macroscopic or microscopic toxicity
